For one data set, the system named is Escherichia coli. Put plainly: Antibacterial activity against Escherichia coli by broth dilution assay. The format is functional. An outline of the steps: (§1)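 MIC99 by broth-dilution assay; antibacterial and culture details are in the Supporting Information.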
The test system of another data set is Klebsiella pneumoniae. The data set can be described thus: Antibacterial activity against Klebsiella pneumoniae by broth dilution assay. The format is functional. In short, it runs like this: as §1
The next data set deals with Acinetobacter baumannii. The data set can be described thus: Antibacterial activity against Acinetobacter baumannii by broth dilution assay. The format is functional. In short, it runs like this: as §1
In general terms: Broth dilution looks for growth in wells or tubes with falling amounts of substance.

Another data set deals with Erythrocyte. Put plainly: Hemolytic activity against human RBC incubated for 1 hr. The format is ADME, cell-based.
Another data set concerns A549. Put plainly: Cytotoxicity against human A549 cells incubated for 48 hrs by MTT assay. The settings on record: a549, 48 h. In kind it is cell-based.

By MIC99 is commonly meant an inhibitory concentration at the 99% level, which refers to growth in some studies and to a panel of isolates in others. Higher therefore signals lower susceptibility.

Values after ≈ are worked out from the molar mass of the structure shown.

For the compound `CC[C@H](C)[C@H](N)C(=O)NCC(=O)O[C@@H]1CC[C@@]2(C)[C@@H](C1)C[C@@H](OC(=O)CNC(=O)[C@@H](N)[C@@H](C)CC)[C@@H]1[C@@H]2C[C@H](OC(=O)CNC(=O)[C@@H](N)[C@@H](C)CC)[C@]2(C)[C@@H]([C@H](C)CCC(=O)OCc3ccccc3)CC[C@@H]12`, the MIC99 against Escherichia coli is 8 µM (≈ 8.07 µg/mL); in the data set with Klebsiella pneumoniae, 16 µM (≈ 16.1 µg/mL); against Acinetobacter baumannii, 16 µM (≈ 16.1 µg/mL). In addition, the Activity result with Erythrocyte and in the data set with A549 was “Toxic” each time.

The values above are taken from ChEMBL document CHEMBL4411332, “Deciphering the Role of Intramolecular Networking in Cholic Acid-Peptide Conjugates on the Lipopolysaccharide Surface in Combating Gram-Negative Bacterial Infections” (J Med Chem, 2019).
